# Compounds with a hit are over-represented: about 1.8% of the library has one in this group of screens.
# DDE Tn6 FP inh: inhibitors of Tn6 peptide binding to fibrin DD(E), primary screen, biochemical, fluorescence polarization, human fibrin, Tn6 probe; inhibition, % at 8.3 µM; Fibrin DD(E) TRITC-Tn6 fluorescence polarization displacement; AID 720509, 2013; 0.21% of 370,000 active; Fibrinogen beta chain (Homo sapiens), P02675;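 active means inhibition above a per-campaign cutoff: mean of compounds within control limits plus 3 SD, cut at about 15% in these data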;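 further: 0% = median of all compound wells on the plate and 100% = blocking peptide control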
# SIAE primary: human SIAE inhibitors, primary screen, biochemical, fluorescence polarization, FP-Rh probe, 1536-well HTS; Sialate O-acetylesterase (Homo sapiens), Q9HAT2; SIAE FP-Rh probe binding; inhibition, % at 9.66 µM; 0.69% of 370,000 active; AID 1053197, 2014;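 active means inhibition above a cutoff: mean of compounds within the control limits plus 3 SD of those, cut at about 17% in these data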;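 further: 0% = plate median of compound wells and 100% = probe without SIAE protein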
# HTRA1 inh: HTRA1 serine protease inhibitors, primary screen, biochemical, fluorescence polarization, HTS; Q92743; recombinant HTRA1, FP-rhodamine activity-based probe; inhibition, % at 5.96 µM; 0.5% of 340,000 active; in the data active means inhibition above about 36%;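 further: 0% = enzyme with DMSO and 100% = wells lacking enzyme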
# Target sequence (Q92743 whole entry, looked up): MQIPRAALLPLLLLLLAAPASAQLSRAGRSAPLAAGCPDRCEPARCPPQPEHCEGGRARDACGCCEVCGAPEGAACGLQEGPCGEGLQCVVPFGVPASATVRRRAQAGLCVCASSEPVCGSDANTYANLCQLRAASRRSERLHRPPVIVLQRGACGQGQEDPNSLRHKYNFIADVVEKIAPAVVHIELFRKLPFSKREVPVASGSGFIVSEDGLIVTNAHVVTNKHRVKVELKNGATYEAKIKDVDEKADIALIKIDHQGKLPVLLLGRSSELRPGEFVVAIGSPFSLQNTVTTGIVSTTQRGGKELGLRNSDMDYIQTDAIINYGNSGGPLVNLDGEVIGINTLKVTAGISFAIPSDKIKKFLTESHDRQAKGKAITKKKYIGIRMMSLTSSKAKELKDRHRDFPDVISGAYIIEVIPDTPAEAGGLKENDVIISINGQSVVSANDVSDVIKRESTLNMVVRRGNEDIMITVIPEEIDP
# DDE Tn7 FP inh: inhibitors of Tn7 peptide binding to fibrin DD(E), primary screen, biochemical, fluorescence polarization, human fibrin, Tn7 probe. AID 720508, 2013. inhibition, % at 8.3 µM. FP displacement of FITC-Tn7 peptide from fibrin DD(E); 0% = median of compound wells per plate. 0.13% of 370,000 active. Fibrinogen beta chain (Homo sapiens), P02675;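 active means inhibition above the mean of compounds falling within the control limits plus 3 SD of them, cut at about 14% in these data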;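 further: 0% = plate median of compound wells and 100% = 10 µM Aha-Tn7 peptide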
#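 Assay system: Human clot-derived fibrin DD(E) complex | Buffer or medium: Tris/NaCl/CaCl2 buffer, pH 7.8 | Repeats: One replicate per compound | Benchmarks: Aha-Tn7 high control | Measure: % inhibition scaled between sample-field median and high-control FP | Schedule: 10 min plus 3 h, room temperature | Signal: Fluorescence polarization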
# mABHD4 FP: ABHD4 inhibitors, primary screen, biochemical, fluorescence polarization, mouse | purified mABHD4, FP-Rh probe fluorescence polarization | inhibition, % at 8.92 µM | 0.54% of 370,000 active | AID 720543, 2013;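 active means inhibition exceeding the mean over every tested compound plus 3 SD, cut at about 30% in these data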;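 further: 0% = plate median of compound wells and 100% = S159A mutant with DMSO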
#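 Assay system: mouse ABHD4 enzyme, wild type / Also added: fluorescent activity-based probe FP-Rh / Doses: single nominal dose of 8.92 µM, 0.89% DMSO final / Timing: 45 min compound pre-incubation plus 60 min probe step, 25 °C / Signal: FP readout, ex 525 nm / em 598 nm / Control set: S159A mutant/DMSO as 100%, compound-well median as 0%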
# TCR CD3 inh: inhibitors of human TCR-CD3 interaction, primary screen, biochemical, fluorescence, TAMRA-labeled TCR probe | T-cell receptor (TCR) | inhibition, % at 9.4 µM | 0.37% of 360,000 active;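 further: recombinant mutant TCR 2C K166C tagged with TAMRA read by polarization; 0% = receptor in buffer alone and 100% = receptor with positive control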
# BSA TAMRA ctr: compounds interfering with TAMRA-BSA probe, counter-screen for TCR-CD3 interaction inhibitor project, biochemical, fluorescence, TAMRA-labeled BSA; 10% of 1,200 active; TAMRA-labeled BSA probe fluorescence counterscreen; inhibition, % at 9.4 µM; shares compounds with TCR CD3 inh; AID 652035, 2013; in the data active means inhibition above about 23%;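 further: 0% = buffer low control and 100% = reference high control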
# TCR-CD3 inh conf: TCR-CD3 interaction inhibitors, retest, confirmation, biochemical, fluorescence, TAMRA-labeled TCR probe | shares compounds with TCR CD3 inh | TAMRA-labeled TCR probe fluorescence binding assay | inhibition, % at 9.4 µM | 48% of 1,200 active | AID 652036, 2013
# Numbers without * were called inactive; . = no result given. Unless noted, no stated cut-off is given here; in the data, active means inhibition above about 19%; inactive means the rest.
SMILES,DDE Tn6 FP inh,SIAE primary,HTRA1 inh,DDE Tn7 FP inh,mABHD4 FP,TCR CD3 inh,BSA TAMRA ctr,TCR-CD3 inh conf
CCOC(=O)[C@]12CCCCC/C=C\1N(Cc1ccc(OC)cc1)C(=O)[C@H]2CC(=O)NCc1cccs1,7.9,1.3,.,3.4,-3.3,.,.,.
COc1cc(/C=N\NC(=O)C2COc3ccccc3O2)cc(OC)c1O (configuration not stated),-2.9,6.4,-3.4,4.9,6.3,2.3,.,.
COc1ccccc1C1C(C(=O)NCc2ccccc2)=C(C)Nc2ncnn21 (configuration not stated),-0.9,1.4,-2.7,3.7,1.5,-1.2,.,.
CCOc1ccc(Br)cc1S(=O)(=O)Nc1ccc(C(=O)OCC(=O)Nc2ccc(C#N)cc2)cc1,3.4,-11.7,-64.0,0.8,-16.0,33.3*,26.0*,33.8*
C[C@H]1[C@H](NC(=O)c2cccc(Cl)c2)CC[C@@]23CCCN2C(=O)CCC[C@@H]13,2.5,-5.4,.,2.9,-0.3,.,.,.
Cc1[nH]c2ccc(C(=O)O)cc2c1C,4.5,5.1,-0.8,-1.9,-1.4,-0.9,.,.
Cc1ccc(-n2c(SCc3cccc4ccccc34)nnc2-c2ccccn2)cc1,3.8,-0.8,.,-9.1,-3.7,.,.,.
COc1ccc(C(=O)c2[nH]c(N)c(C(=O)c3ccccc3)c2-c2ccc(OC)c(OC)c2)cc1,-2.7,7.5,.,-4.9,13.6,.,.,.
Cc1ccc[n+](-c2[nH]c(=O)sc2/C=N/N=C(\[O-])CCn2c3ccccc3c3ccccc32)c1,-4.0,-1.6,1.2,6.5,11.4,-13.4,.,.
CCOc1cc(/C=N/NC(=O)COc2ccc(Cl)cc2)ccc1OS(=O)(=O)c1ccccc1,1.4,-21.4,-70.2,-2.3,-33.1,28.4*,24.0*,35.3*
COC(=O)[C@H](C(C)C)N(CCc1cn(CC2CCCCC2)nn1)S(=O)(=O)c1ccccc1Br,-0.6,-2.3,.,-1.0,2.2,.,.,.
CC1=Nc2ccccc2/C1=C/c1nc(-c2ccc(C)s2)oc1O,4.2,-17.8,21.3,-11.6,14.5,19.1*,20.2,3.1
COc1ccc(N2CCN(CCCNC(=O)CCc3ccc(F)cc3)CC2)cc1,2.8,2.1,.,2.7,4.2,.,.,.
Cc1c(O)cc2c(c1O)C(=O)CC(c1ccc(O)cc1)O2 (configuration not stated),6.9,-1.9,2.5,7.2,-2.8,33.8*,0.1,22.5*
O=C(Nc1ccc(C(F)(F)F)cc1)OC1CCC12CCC(c1ccccc1)CC2 (configuration not stated),1.2,1.6,.,1.9,-16.6,.,.,.
Cc1cc2oc3ccc(NCCCn4ccnc4)cc3c(=O)c2cc1C,-8.7,-8.4,2.5,-13.1,12.6,35.0*,1.4,20.3*
COc1ccc(N2CCN(c3ncnc4scc(-c5ccc(F)cc5)c34)CC2)cc1,-4.9,10.2,-8.4,4.2,5.2,2.7,.,.
Cc1nc2ccccc2n1CC(=O)c1ccc(O)c(O)c1,-4.5,2.0,13.9,-3.4,16.4,45.0*,-7.4,37.0*
O=C(CSc1nnc(-c2ccccc2)n1-c1ccc(Cl)cc1)Nc1ccccc1-c1ccccc1,-9.5,-4.2,.,-8.8,-16.0,.,.,.
Cc1cc(C)nc(SCCC(=O)Nc2ccccc2C)n1,-3.3,-2.3,4.4,-1.4,3.6,107.2*,3.5,0.5
COC(=O)C1CN(Cc2ccccc2)CCS(=O)(=O)N1Cc1cn(Cc2ccccc2)nn1 (configuration not stated),-4.8,2.6,.,-3.7,7.0,.,.,.
N#CC1=C(N)C(C#N)(C#N)C(c2ccc[nH]2)C2CCCC=C12 (configuration not stated),11.1,10.4,12.8,7.4,29.0,21.1*,-7.3,0.1
CCOC(=O)c1c(C)nc2sc(C(=O)Nc3ccc(C(C)=O)cc3)c(N)c2c1-c1ccc(OC)cc1,-10.1,-41.5,-18.5,0.5,-16.4,24.5*,5.5,12.2
Cc1ncc(CO)c2c1Oc1nc(-c3ccccc3)nc(SCC(=O)Nc3cccc(O)c3)c1C2,-17.1,-78.1,-113.3,-4.5,-97.1,21.4*,3.2,7.4
O=C(NNC(=O)c1cc2ccccc2cc1O)Nc1ccc(F)cc1F,-12.6,9.1,18.0,-4.7,1.1,19.9*,4.5,19.1*
SMILES,DDE Tn6 FP inh,SIAE primary,HTRA1 inh,DDE Tn7 FP inh,mABHD4 FP,TCR CD3 inh,BSA TAMRA ctr,TCR-CD3 inh conf
CCC(=O)Nc1ccc(/C(C)=N/NC(=O)c2c(-c3ccccc3Cl)noc2C)cc1,11.6,4.7,1.6,2.5,8.4,21.4*,-0.9,1.2
O=C(NNC(=S)NC(=O)c1cccs1)c1ccc(O)cc1,-6.3,-2.4,7.2,11.0,1.6,26.3*,-7.0,23.1*
Oc1ccc(F)c2cccnc12,1.5,1.1,24.1,4.3,1.5,0.9,.,.
CCOc1ccc(NC(=S)NCc2cccnc2)cc1,-0.9,3.7,6.0,-0.5,3.5,0.0,.,.
O=C(NNC(=O)c1c(O)c2ccccc2[nH]c1=O)c1ccccc1,5.9,5.8,5.6,-0.3,0.0,41.0*,-7.0,22.4*
Cc1ccc([C@H]2C(C(=O)O)=CC[C@@H](c3ccc(Cl)cc3)N2S(=O)(=O)c2ccc(C)cc2)cc1,3.9,-11.4,-40.7,-0.1,1.1,-7.0,.,.
COc1ccc(-c2nc3ccccn3c2NCc2ccc3c(c2)OCO3)cc1,9.8,2.2,2.2,3.8,9.1,1.5,.,.
O=C(NC(=S)Nc1ccc(Br)cn1)c1cccs1,6.4,-2.8,2.8,2.9,5.6,26.8*,2.9,1.1
COC(=O)Nc1ccc(S(=O)(=O)NNC(=O)c2c(O)c3ccccc3[nH]c2=O)cc1,-2.1,-2.1,-2.2,-4.0,-2.4,23.6*,-5.3,25.9*
O=C(CSc1nnc(-c2cccs2)o1)c1cccc([N+](=O)[O-])c1,-5.9,-6.9,.,-3.5,-1.4,.,.,.
O=C(Nc1ccc(F)c(Cl)c1)C1Cc2c(-c3ccc(Cl)cc3)ccnc2O1 (configuration not stated),6.2,-52.2,.,7.9,-18.0,-9.4,.,.

# High-throughput results as filed in PubChem.
